# Screening data from PubChem.
# In the library only some 3.5% were active in any assay of this set; here they are far more common.
# MrgX1 ag: activates human MrgX1 receptor signaling | Q96LB2 | MrgX1-HEK293 cells, Fluo-4 calcium fluorescence, agonist mode; hits give high values | B-score at 10 µM | hit rate 0.44% among 310,000 | AID 588627;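 active means calcium response B-score plate-corrected fluorescence ratio at least 3 library SD, with starting fluorescence B-score inside 5 SD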
#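 Material – MrgX1-expressing HEK293 cells · Input – 15,000 cells seeded per well · Dosing – compound as first of three additions · Times – overnight seeding, then 1 h dark dye loading · Measured by – kinetic Fluo-4 NW fluorescence of intracellular calcium · Read-out – B-scored fluorescence response ratio · Benchmarks – positive and negative control wells on each plate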
# RGS4 act: potentiators or activators of RGS4; HEK293 M3R/inducible RGS4, carbachol calcium flux Fluo4; hits give low values; B-score at 10 µM; hit rate 0.92% among 310,000; AID 463111;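 active means B-score of the integrated calcium signal more than 4 SD below the library mean, with starting fluorescence not abnormally high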;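 further: negative B-score means reduced calcium response which marks RGS4 activation or potentiation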
#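 System – HEK293 FlpIn-TREx cells, stable M3R, doxycycline-inducible RGS4 · Reagent – ECmax carbachol challenge · Times – compound preincubation 20 min at room temperature before agonist · Technique – Fluo4 fluorescence kinetic imaging of calcium · Measure – B score of integrated Fluo4 ratio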
# MrgX1 PAM: human MrgX1 positive allosteric modulation, primary screen. Q96LB2. MrgX1-HEK293, Fluo-4 calcium flux, FDSS; hits give high values. B-score at 10 µM. hit rate 0.63% among 310,000;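 active means plate-corrected calcium response at least 3 library SD above typical, normal starting fluorescence, not activating the receptor alone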;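 further: compound read alongside a low EC10 to EC30 dose of BAM8-22 agonist; peak minus trough fluorescence over baseline measured at the second addition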
# MrgX1 antagonist: blocks BAM8-22 activation of human MrgX1 receptor | hit rate 1.3% among 310,000 | MRGX1-HEK293 calcium flux, Fluo-4, BAM8-22 antagonism; hits give low values | B-score at 10 µM;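 active means calcium-response B-score plate-corrected more than 3 library SD below zero, starting fluorescence within 5 deviations, no agonist response on first addition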;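 further: peak minus trough fluorescence over baseline after final BAM8-22 challenge near maximal dose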
# RGS4 block: inhibitors of human RGS4; AID 463165; hit rate 0.45% among 310,000; B-score at 10 µM; HEK293 M3R/RGS4 inducible, Fluo-4 calcium flux; hits give high values; triggered by carbachol at its EC20;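 active means B-score, a plate-corrected calcium signal, over three deviations above library mean, with baseline fluorescence within five deviations of library mean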;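 further: RGS4 expression induced by doxycycline in cells with stable M3 receptor; B-score is computed from the integrated fluorescence ratio over baseline after carbachol; higher B-score means a larger calcium signal and so more RGS4 inhibition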
# Target sequence (P49798 whole entry, looked up): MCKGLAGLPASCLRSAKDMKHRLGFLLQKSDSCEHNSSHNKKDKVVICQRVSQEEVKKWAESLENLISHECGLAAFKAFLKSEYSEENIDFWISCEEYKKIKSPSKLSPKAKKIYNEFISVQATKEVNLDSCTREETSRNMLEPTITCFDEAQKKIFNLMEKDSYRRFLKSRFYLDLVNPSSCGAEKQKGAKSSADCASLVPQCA
# RGS4 block valid: RGS4 inhibitor validation | shares compounds with RGS4 block | HEK293 M3R/RGS4, carbachol calcium Fluo-4 fluorescence; carbachol added at its EC20; 0 = buffer wells, 100 = carbachol control | calcium response, % at 10 µM | hit rate 65% among 1,700;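 active means duplicate-averaged calcium response above the buffer-only control mean plus 5 SD of those controls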;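 further: integrated fluorescence ratio F max minus min over baseline F0; higher response in RGS4-induced cells means RGS4 inhibition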
# RGS4 uninduced: checks RGS4 inhibitor effects in non-induced HEK293 M3R cells. activity (percent), % at 10 µM. carbachol calcium Fluo-4; submaximal (EC20) carbachol stimulus; buffer wells 0%, carbachol control wells 100%. shares compounds with RGS4 block. hit rate 20% among 1,900. AID 493000; call rule not given here;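 further: RGS4 induction absent so cells express M3R without RGS4; higher means more calcium signal and flags a non-specific hit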
# M3R basal Ca ctr: second counter-screen for RGS4 inhibitors: non-induced cells without carbachol; calcium response (agonist-mode artifact), % at 10 µM; hit rate 22% among 1,900; AID 493001; HEK293 M3R/RGS4 non-induced, Fluo-4 calcium, no carbachol; normalised: buffer wells 0%, carbachol wells 100%; shares compounds with RGS4 block;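 active means duplicate-averaged calcium rise in uninduced cells above buffer wells' mean plus 5 SD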
# Active calls of the source: *; i = inactive; x = not tested or not shown.
SMILES,MrgX1 ag,RGS4 act,MrgX1 PAM,MrgX1 antagonist,RGS4 block,RGS4 block valid,RGS4 uninduced,M3R basal Ca ctr
CC(NC(=O)COC(=O)CCc1nc(=O)c2ccccc2n1C)c1ccccc1 (centres undefined),i,i,i,i,i,x,x,x
NS(=O)(=O)c1ccc(Oc2ccc(S(N)(=O)=O)cc2)cc1,i,i,i,i,i,x,x,x
O=C(CSc1ccc([N+](=O)[O-])cc1)NNC(=O)c1ccccc1F,i,i,i,i,i,x,x,x
COCC(=O)Nc1ncc(S(=O)(=O)c2ccc([N+](=O)[O-])cc2)s1,i,i,i,i,i,x,x,x
Cc1ccc(C2C(C#N)=C3N=C(N)c4ccccc4N3C3=C2C(=O)CCC3)cc1 (centres undefined),i,i,i,i,i,x,i,i
O=c1[nH][nH]c(-c2ccccc2)c1C=Nc1ccc(C(F)(F)F)cc1,i,i,i,i,i,x,x,x
COc1ccc(CN2CCCC(N3CCN(c4ccc(OC)cc4)CC3)C2)cc1 (centres undefined),i,i,i,i,i,x,x,x
NC(=O)C1CCN(c2ncnc3c(-c4ccccc4)nsc23)CC1,i,i,i,i,i,x,x,x
C#CC[N+]1(CC#Cc2ccccc2)CCCCC1,i,i,i,i,i,x,x,x
COc1ccc(NS(=O)(=O)c2ccc3nc(COc4cccc5ccccc45)[nH]c3c2)cc1,i,i,i,i,8.5*,7.0%*,i,i
NCCOc1ccc(C23CC4CC(CC(C4)C2)C3)cc1,i,i,i,i,10.9*,20.0%*,i,72.0%*
CCOC(=O)/C=C/C(=O)Nc1ccc(S(=O)(=O)Nc2nccs2)cc1,i,i,i,i,5.02*,23.0%*,i,i
CCOCC(=O)Nc1cc(C(=O)Nc2ccc(F)cc2)ccc1Cl,i,i,i,i,i,x,x,x
CN(C)CCC(=O)c1cccc(Br)c1,i,i,i,i,6.79*,i,i,28.5%*
O=C(/C=C/c1ccccc1)/C=C/c1ccccc1,i,i,i,i,6.32*,27.0%*,37.5%*,i
O=C(CN1CCN(c2ccc(O)cc2)CC1)NC(c1ccccc1)c1ccccc1,i,i,i,i,12.9*,i,i,i
COCCCNC(=S)N(CCO)Cc1cc2cc3c(cc2[nH]c1=O)OCCO3,i,i,i,i,5.15*,i,i,i
CCN(CC(=O)Nc1ccccc1Br)Cc1nc2ccccc2c(=O)[nH]1,i,i,i,i,i,x,x,x
CSc1c(C#N)c(N)c(C#N)c2c1COC(C)(C)C2,i,i,i,i,5.77*,5.5%*,i,i
NC(=O)c1cc2ccc(O)cc2oc1=Nc1ccccc1,x,i,x,x,i,i,i,i
CCOC(=O)N1CCN(C(=O)c2cn(C)c3ccc(S(=O)(=O)N(C)C4CCCCC4)cc3c2=O)CC1,i,i,i,i,i,x,x,x
O=C(CCl)c1ccc2c(c1)CCN2C(=O)C1CCCCC1,i,i,i,i,i,i,i,13.5%*
COCCNC(=O)c1ccc2c3n(nc2c1)-c1ccc(C)cc1CO3,i,i,i,i,i,x,x,x
